Laboratory results from ChEMBL document CHEMBL4619791, “3-Difluoroalkyl Quaternary Oxindoles Inhibit Macrophage Pyroptosis by Blocking Inflammasome Recruitment of Caspase-1” (ACS Med Chem Lett, 2020).
Calls of active or inactive are those of the source. The calls are words filed in the database; no cut-off is given here.

Key:
[1] = Toxicity in zebrafish embryo; design: species or system Danio rerio; conditions: in vivo
How it was run: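 Zebrafish embryos exposed to compound. EC100 is the concentration at which all treated embryos show early lethality, embryonic defects or developmental delay.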

[2] = test system: J774.A1; experiment: Inhibition of pyroptosis in LPS-primed immortalized mouse […] cells followed by subsequent nigericin stimulation by imaging analysis; type: functional, cell-based
[3] = test system: J774.A1; experiment: Inhibition of pyroptosis in LPS-primed immortalized mouse […] cells assessed as reduction in nigericin-induced IL-beta secretion by imaging analysis; type: functional
[4] = molecular target: T1, Caspase-1 (Homo sapiens) (UniProt P29466); experiment: Inhibition of pronase-mediated caspase-1 degradation in HEK293 cell lysate at 5 uM measured after 30 mins by DARTS based Western blot analysis; type: cell-free
T1 sequence (whole entry): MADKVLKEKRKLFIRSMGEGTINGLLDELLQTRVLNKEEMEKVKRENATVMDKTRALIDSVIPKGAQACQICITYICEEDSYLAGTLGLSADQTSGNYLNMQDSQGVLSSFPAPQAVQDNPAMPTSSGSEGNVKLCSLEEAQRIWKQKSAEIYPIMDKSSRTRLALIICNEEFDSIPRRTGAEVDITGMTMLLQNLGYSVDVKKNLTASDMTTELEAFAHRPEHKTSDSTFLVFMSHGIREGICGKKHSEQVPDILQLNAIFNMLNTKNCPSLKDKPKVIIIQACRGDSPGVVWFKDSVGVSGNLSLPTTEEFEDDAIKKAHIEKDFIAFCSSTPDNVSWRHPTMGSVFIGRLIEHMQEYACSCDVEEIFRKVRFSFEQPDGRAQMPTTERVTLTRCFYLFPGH
How it was run: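 DARTS assay: cell lysates pretreated with compound, then digested with different Pronase concentrations. Caspase-1 stability read by immunoblot against a histone H3 control.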

SMILES: CCOC(CN1C(=O)C(NC(=O)OC(C)(C)C)(C(F)(F)C(=O)c2ccc(OC)cc2)c2ccccc21)OCC (stereo not drawn)
- EC100 [1]: > 50 µM
- EC50 [2]: 17.5 µM
- Activity [3]: 202.6 pg/mL

SMILES: CCOC(CN1C(=O)C(NC(=O)OC(C)(C)C)(C(F)(F)C(=O)c2ccccc2)c2ccccc21)OCC (stereo not drawn)
- EC100 [1]: 50 µM
- EC50 [2]: 9.5 µM
- Activity [3]: 222.04 pg/mL

SMILES: CC(C)(C)OC(=O)NC1(C(F)(F)C(=O)c2ccccc2)C(=O)Nc2ccccc21 (stereo not drawn)
- EC100 [1]: > 50 µM
- Activity [3]: 240.83 pg/mL

SMILES: N#CC(C#N)C1(C(F)(F)C(=O)c2ccc(Cl)cc2)C(=O)Nc2ccccc21 (stereo not drawn)
- EC100 [1]: 20 µM
- Activity [3]: 252.29 pg/mL

SMILES: CN1C(=O)C(NC(=O)OC(C)(C)C)(C(F)(F)C(=O)c2ccccc2)c2ccccc21 (stereo not drawn)
- EC100 [1]: > 50 µM
- inhibition [4]: inactive
- Activity [3]: 232.64 pg/mL
